The term logP denotes the decadic logarithm of the partition coefficient of the neutral form, usually between octanol and water. The low end stands for a more hydrophilic compound, the high end for a more lipophilic compound. Usually inhibition stands for how much of the control response was suppressed.

This note sets out measurements from ChEMBL document CHEMBL4406821, “Novel dual inhibitors targeting CDK4 and VEGFR2 synergistically suppressed cancer progression and angiogenesis” (Eur J Med Chem, 2019).

Data set [1] is described as follows: Toxicity in NOD/SCID BALB/c mouse xenografted with human SiHa cells assessed as body weight at 40 mg/kg, po administered for 21 days. The following applies: in vivo, 504 h. It is filed as organism-based. The essentials: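 Female NOD/SCID Balb/c mice, 6–8 weeks, implanted subcutaneously in right flank with 2×10^6 SiHa cells in 100 µL medium. At 100 mm³ tumors, randomized (5 mice/group) to daily oral gavage. Body weight monitored every 3 days; study ended day 21.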
Background: In xenograft studies the graft and the host belong to different species.

Data set [2] is described as follows: n-octanol/water partition coefficient, log P of the compound by shake flask method based HPLC analysis. It is filed as physicochemical.
The subject of the next data set is MDA-MB-231. In words: Antiproliferative activity against human MDA-MB-231 cells at 20 to 40 nM assessed as reduction in cell viability incubated for 48 hrs by EdU staining based laser scanning confocal microscopy. The format is functional. The essentials:
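Cells, 5×10^4, were seeded in 24-well plates and treated for 48 h. They were then labeled using an EdU Apollo 488 imaging kit with Hoechst 33342 nuclear stain and imaged by laser scanning confocal microscopy. Percent EdU-positive cells = EdU-positive/Hoechst-stained × 100%.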

In another data set the test system is SiHa. The experiment in a line: Induction of apoptosis in human SiHa cells assessed as decrease in Ki67 expression at 40 to 80 nM incubated for 48 hrs by Western blot analysis. The format is functional, cell-based. The essentials: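 Cancer cells were exposed to graded concentrations for 48 h, washed three times in PBS and lysed in RIPA buffer. Immunoblots were probed with anti-Rb, anti-phospho-Rb, anti-Ki67 and anti-Bcl-2, each at 1:1000. β-actin served as loading control.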
In general terms: A western blot detects proteins with antibodies after separation by electrophoresis.

Data set [3] can be described thus: Toxicity in NOD/SCID BALB/c mouse xenografted with human SiHa cells assessed as reduction in body weight at 20 to 40 mg/kg, po administered for 21 days. The format is organism-based. The following applies: in vivo, 504 h.
For data set [4], the target named is 5'-AMP-activated protein kinase catalytic subunit alpha-1 (Homo sapiens) (UniProt Q13131). The experiment in a line: Inhibition of recombinant full length human AMPKalpha1 at 1 uM using AMARAASAAALAR as substrate incubated for 40 mins in presence of [gamma-33P]-ATP by scintillation counting method relative to control. The procedure, abridged:
(§1)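 Kinase panel profiling at 1 μM performed by Eurofins KinaseProfiler; percent inhibition reported as mean of two independent experiments.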

Data set [5] concerns the target Calcium/calmodulin-dependent protein kinase type 1B (Homo sapiens) (UniProt Q6P2M8). The experiment in a line: Inhibition of recombinant full length human CAMKIbeta at 1 uM using KKLRRTLSFAEP as substrate incubated for 40 mins in presence of [gamma-33P]-ATP by scintillation counting method relative to control. The procedure, abridged: as §1
In data set [6] the target is Calcium/calmodulin-dependent protein kinase type 1D (Homo sapiens) (UniProt Q8IU85). The experiment in a line: Inhibition of recombinant full length human CAMKIdelta at 1 uM using calmodulin as substrate incubated for 40 mins in presence of [gamma-33P]-ATP by scintillation counting method relative to control. The procedure, abridged:
as §1

For data set [7], the target named is Casein kinase 2 (Homo sapiens) (UniProt P67870+P68400+P19784+Q8NEV1). The experiment in a line: Inhibition of recombinant full length human CK2 expressed in insect Sf21 cells at 1 uM using CK2 substrate peptide as substrate incubated for 40 mins in presence of [gamma-33P]-ATP by scintillation counting method relative to control. The procedure, abridged: as §1

For data set [8], the system named is Epidermal growth factor receptor (Homo sapiens), P00533 [L861Q]. In words: Inhibition of recombinant human EGFR L861Q mutant (696 to end residues) at 1 uM using poly(Glu, Tyr) 4:1 as substrate incubated for 40 mins in presence of [gamma-33P]-ATP by scintillation counting method relative to control.
Data set [9] has as its target Ephrin type-B receptor 4 (Homo sapiens) (UniProt P54760). In words: Inhibition of recombinant human EPhB4 (561 to end residues) at 1 uM using poly (Glu, Tyr) 4:1 as substrate incubated for 40 mins in presence of [gamma-33P]-ATP by scintillation counting method relative to control.
Data set [10] deals with Dual specificity mitogen-activated protein kinase kinase 1 (Homo sapiens) (UniProt Q02750). In words: Inhibition of recombinant human full length MEK1 at 1 uM using as unactive MAPK2 substrate incubated for 40 mins in presence of [gamma-33P]-ATP by scintillation counting method relative to control.
Data set [11] concerns the target Serine/threonine-protein kinase NLK (Homo sapiens) (UniProt Q9UBE8). The experiment in a line: Inhibition of recombinant human NLK (121 to end residues) at 1 uM using myelin basic protein as substrate incubated for 40 mins in presence of [gamma-33P]-ATP by scintillation counting method relative to control.
For data set [12], the system named is Platelet-derived growth factor receptor alpha (Homo sapiens), P16234 [D842V]. The experiment in a line: Inhibition of recombinant human PDGFRalpha D842V mutant (550 to end residues) at 1 uM using GGMEDIYFEFMGGKKK as substrate incubated for 40 mins in presence of [gamma-33P]-ATP by scintillation counting method relative to control. The essentials: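 Tested at a single 1 uM in an outsourced commercial kinase-profiling panel, read as percent inhibition. Each value is the mean of two independent experiments.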
Sequence of Platelet-derived growth factor receptor alpha (Homo sapiens), P16234 [D842V] (P16234 whole entry D842V): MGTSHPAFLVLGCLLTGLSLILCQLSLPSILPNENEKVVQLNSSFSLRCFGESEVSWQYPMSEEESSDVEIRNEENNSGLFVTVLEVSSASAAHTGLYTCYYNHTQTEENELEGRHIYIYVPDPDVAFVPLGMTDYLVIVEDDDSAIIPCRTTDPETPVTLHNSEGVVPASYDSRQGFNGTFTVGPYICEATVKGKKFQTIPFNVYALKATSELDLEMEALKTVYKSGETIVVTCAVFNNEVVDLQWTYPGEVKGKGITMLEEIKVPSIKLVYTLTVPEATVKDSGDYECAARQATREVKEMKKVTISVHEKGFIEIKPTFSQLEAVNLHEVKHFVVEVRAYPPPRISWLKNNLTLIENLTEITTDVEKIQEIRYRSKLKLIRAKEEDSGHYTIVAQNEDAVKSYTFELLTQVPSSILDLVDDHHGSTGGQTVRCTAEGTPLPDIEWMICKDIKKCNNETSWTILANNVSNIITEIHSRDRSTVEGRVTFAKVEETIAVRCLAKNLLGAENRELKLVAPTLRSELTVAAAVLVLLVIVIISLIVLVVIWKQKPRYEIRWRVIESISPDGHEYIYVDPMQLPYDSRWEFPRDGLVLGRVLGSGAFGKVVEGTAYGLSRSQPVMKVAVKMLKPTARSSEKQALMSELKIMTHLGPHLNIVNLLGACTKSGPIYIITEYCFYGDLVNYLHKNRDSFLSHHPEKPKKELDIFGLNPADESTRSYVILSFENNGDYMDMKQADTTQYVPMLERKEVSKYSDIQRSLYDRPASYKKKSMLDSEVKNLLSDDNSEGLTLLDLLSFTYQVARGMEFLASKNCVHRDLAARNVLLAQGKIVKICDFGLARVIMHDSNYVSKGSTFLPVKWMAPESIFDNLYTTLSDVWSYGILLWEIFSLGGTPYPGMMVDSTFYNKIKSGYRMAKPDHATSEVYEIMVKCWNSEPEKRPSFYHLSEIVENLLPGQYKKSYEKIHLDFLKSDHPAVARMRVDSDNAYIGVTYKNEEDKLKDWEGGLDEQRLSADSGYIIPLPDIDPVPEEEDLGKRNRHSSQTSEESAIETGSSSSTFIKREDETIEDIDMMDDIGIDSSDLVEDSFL

Data set [13] deals with Tyrosine-protein kinase FRK (Homo sapiens) (UniProt P42685). In words: Inhibition of recombinant human PTK5 (218 to end residues) at 1 uM using GGEEEEYFELVKKKK as substrate incubated for 40 mins in presence of [gamma-33P]-ATP by scintillation counting method relative to control.
Sequence of Tyrosine-protein kinase FRK (Homo sapiens) (P42685 whole entry): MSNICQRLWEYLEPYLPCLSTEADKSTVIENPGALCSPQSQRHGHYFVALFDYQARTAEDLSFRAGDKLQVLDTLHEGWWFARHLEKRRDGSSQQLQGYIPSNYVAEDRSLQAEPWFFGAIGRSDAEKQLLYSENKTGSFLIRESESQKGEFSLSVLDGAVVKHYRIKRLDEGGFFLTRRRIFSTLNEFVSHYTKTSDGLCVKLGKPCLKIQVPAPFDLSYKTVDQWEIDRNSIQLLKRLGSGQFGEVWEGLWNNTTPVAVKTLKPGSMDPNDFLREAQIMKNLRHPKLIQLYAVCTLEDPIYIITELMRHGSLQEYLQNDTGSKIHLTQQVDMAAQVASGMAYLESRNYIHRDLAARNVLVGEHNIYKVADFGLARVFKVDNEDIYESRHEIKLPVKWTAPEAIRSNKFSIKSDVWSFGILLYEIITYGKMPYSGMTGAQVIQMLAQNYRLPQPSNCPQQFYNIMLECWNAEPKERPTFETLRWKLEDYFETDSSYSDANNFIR
For data set [14], the target named is Tyrosine-protein kinase receptor TYRO3 (Homo sapiens) (UniProt Q06418). In words: Inhibition of recombinant human RSE (451 to end residues) at 1 uM using KVEKIGEGTYGVVYK as substrate incubated for 40 mins in presence of [gamma-33P]-ATP by scintillation counting method relative to control.
Sequence of Tyrosine-protein kinase receptor TYRO3 (Homo sapiens) (Q06418 whole entry, the tested form may be a part): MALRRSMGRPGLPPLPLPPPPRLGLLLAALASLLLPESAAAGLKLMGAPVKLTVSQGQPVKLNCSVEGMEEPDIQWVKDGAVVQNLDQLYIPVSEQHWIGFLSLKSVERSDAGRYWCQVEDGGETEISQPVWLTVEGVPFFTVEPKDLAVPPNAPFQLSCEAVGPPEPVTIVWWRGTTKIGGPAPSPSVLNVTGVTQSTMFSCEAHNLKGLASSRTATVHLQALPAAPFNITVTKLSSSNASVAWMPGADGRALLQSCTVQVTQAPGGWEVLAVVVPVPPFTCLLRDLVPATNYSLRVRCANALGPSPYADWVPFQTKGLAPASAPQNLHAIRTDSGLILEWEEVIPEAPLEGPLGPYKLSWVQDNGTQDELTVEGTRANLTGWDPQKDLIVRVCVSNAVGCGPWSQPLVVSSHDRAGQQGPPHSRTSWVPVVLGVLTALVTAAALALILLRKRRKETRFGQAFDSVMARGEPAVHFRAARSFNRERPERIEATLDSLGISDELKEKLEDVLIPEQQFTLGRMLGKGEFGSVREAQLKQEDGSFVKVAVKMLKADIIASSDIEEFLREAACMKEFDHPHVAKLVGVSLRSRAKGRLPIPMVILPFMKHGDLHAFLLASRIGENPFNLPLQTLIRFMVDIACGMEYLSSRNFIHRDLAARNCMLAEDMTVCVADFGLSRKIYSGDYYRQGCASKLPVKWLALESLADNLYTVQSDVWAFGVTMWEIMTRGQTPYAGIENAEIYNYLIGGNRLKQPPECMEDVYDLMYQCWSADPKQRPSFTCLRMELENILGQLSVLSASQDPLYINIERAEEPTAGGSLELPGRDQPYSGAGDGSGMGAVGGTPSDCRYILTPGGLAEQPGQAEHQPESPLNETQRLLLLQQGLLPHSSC
For data set [15], the target named is Serine/threonine-protein kinase 25 (Homo sapiens) (UniProt O00506). The experiment in a line: Inhibition of recombinant human STK25 (1 to 308 residues) at 1 uM using RLGRDKYKTLRQIRQ as substrate incubated for 40 mins in presence of [gamma-33P]-ATP by scintillation counting method relative to control.
For data set [16], the target named is TGF-beta receptor type-1 (Homo sapiens) (UniProt P36897). The experiment in a line: Inhibition of recombinant human TGFBR1 (200 to end residues) at 1 uM using casein as substrate incubated for 40 mins in presence of [gamma-33P]-ATP by scintillation counting method relative to control.
The subject of data set [17] is Angiopoietin-1 receptor (Homo sapiens), Q02763 [R849W]. In words: Inhibition of recombinant human TIE2 R849W mutant (771 to end residues) at 1 uM using EFPIYDFLPAKKK as substrate incubated for 40 mins in presence of [gamma-33P]-ATP by scintillation counting method relative to control.
In another data set the test system is HUVEC. The experiment in a line: Antiproliferative activity against HUVEC cells assessed as reduction in cell viability measured upto 72 hrs by CCK8 assay. It is filed as functional, cell-based. The following applies: Homo sapiens. The essentials:
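HUVECs, 3×10³ cells/well, kept in 1640 medium with 10% FBS at 37°C and 5% CO₂. Cells were treated at 20 or 40 nM or vehicle, and viability was read by CCK-8 (absorbance 450 nm) at 0, 12, 24, 36, 48, 60 and 72 h. Five replicates per sample.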
(In general: Tetrazolium dyes change colour on reduction, which living cells bring about.)

The structures appear in SMILES notation. The source made the active and inactive calls. No cut-off for these calls is given here.

Sequence of Ephrin type-B receptor 4 (Homo sapiens) (P54760 whole entry): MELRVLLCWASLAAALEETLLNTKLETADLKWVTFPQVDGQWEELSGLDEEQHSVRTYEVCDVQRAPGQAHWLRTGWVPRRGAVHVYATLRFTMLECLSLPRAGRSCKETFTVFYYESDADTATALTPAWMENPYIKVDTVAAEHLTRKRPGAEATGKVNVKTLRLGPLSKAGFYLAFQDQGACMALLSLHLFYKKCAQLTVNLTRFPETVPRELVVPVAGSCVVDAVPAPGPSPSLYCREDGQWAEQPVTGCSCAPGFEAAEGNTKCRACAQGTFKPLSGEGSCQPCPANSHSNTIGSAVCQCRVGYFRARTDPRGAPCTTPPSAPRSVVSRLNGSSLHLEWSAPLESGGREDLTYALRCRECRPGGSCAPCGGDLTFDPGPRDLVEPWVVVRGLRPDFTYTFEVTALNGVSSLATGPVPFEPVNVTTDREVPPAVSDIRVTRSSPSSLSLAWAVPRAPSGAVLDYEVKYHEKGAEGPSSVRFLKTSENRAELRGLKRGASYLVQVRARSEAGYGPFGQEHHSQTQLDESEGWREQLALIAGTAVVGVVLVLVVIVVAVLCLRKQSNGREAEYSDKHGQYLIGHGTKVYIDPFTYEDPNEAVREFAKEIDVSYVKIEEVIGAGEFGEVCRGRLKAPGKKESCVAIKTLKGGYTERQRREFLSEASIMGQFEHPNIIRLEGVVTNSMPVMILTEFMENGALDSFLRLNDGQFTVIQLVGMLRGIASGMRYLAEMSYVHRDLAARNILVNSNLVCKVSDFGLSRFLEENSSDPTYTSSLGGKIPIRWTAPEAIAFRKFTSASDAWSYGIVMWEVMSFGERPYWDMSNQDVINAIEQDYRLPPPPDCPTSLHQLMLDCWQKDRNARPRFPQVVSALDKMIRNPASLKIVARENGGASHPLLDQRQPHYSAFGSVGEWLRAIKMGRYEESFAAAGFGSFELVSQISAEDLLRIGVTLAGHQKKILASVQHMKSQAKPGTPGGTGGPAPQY
Sequence of 5'-AMP-activated protein kinase catalytic subunit alpha-1 (Homo sapiens) (Q13131 whole entry, looked up): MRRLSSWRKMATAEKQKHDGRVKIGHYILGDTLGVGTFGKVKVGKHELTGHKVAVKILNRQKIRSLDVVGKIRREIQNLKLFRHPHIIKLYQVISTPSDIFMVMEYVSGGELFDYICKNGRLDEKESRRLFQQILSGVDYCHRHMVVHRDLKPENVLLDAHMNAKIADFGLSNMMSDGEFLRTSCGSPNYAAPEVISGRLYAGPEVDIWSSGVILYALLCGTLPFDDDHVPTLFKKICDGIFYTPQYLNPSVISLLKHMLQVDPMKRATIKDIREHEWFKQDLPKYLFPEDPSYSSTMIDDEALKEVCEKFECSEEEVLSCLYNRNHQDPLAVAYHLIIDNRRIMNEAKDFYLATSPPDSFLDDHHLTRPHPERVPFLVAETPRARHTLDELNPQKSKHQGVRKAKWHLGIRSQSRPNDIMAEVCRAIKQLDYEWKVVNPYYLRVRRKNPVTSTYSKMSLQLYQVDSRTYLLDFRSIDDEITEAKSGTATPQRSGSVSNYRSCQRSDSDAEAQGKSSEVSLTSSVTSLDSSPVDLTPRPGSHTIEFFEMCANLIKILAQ
Sequence of Calcium/calmodulin-dependent protein kinase type 1D (Homo sapiens) (Q8IU85 whole entry, looked up): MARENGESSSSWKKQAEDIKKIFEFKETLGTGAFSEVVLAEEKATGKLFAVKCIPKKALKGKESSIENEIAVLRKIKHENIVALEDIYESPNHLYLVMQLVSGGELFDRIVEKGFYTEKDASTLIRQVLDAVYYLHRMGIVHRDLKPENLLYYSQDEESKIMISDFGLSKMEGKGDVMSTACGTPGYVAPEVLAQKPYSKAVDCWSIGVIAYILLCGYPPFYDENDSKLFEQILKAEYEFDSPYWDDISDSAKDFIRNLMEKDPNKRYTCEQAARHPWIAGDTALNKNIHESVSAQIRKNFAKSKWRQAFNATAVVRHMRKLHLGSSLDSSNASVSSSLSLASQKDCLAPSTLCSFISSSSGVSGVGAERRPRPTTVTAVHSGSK
Sequence of Calcium/calmodulin-dependent protein kinase type 1B (Homo sapiens) (Q6P2M8 whole entry): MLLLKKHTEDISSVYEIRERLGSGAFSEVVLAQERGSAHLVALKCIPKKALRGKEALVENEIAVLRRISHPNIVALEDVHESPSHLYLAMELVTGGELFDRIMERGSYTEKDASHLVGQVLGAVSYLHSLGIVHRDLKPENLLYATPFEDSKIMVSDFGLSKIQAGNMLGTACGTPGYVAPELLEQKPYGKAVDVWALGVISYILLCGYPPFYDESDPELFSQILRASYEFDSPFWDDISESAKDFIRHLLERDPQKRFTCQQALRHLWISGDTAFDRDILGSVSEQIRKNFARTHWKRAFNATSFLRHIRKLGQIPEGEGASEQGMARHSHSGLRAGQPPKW

For the compound `COc1cc2nccc(Oc3ccc(NC(=O)C4(C(=O)Nc5ccc(F)cc5)CC4)cc3)c2cc1OC` [CABOZANTINIB], the Activity entry in [1] was “Non-Toxic”.

`Cc1ccc(NC(=O)C2(C(=O)Nc3ccc(Nc4ncc(F)c(-c5cc(F)c6nc(C)n(C(C)C)c6c5)n4)cc3)CC2)cc1` registered a logP in data set [2] of 2.53. Moreover, the inhibition entry with MDA-MB-231 was “Active”. Also, the outcome in the data set on SiHa was Active. Besides, the Activity entry in [3] is “Toxic”. Also, the inhibition stood at 40% in data set [4]; 8% in data set [5]; 1% in data set [6]; 56% in [7]; 34% in data set [8]; 42% in [9]. For the same compound, the inhibition in [10] stood at 7%; in data set [11], 44%; in data set [12], 48%; in data set [13] it was 10%; in data set [14], 66%; in data set [15], 26%. Besides, the inhibition in data set [16] was 6%; in [17], 57%; with HUVEC, “Dose-dependent effect”.
